Laboratory results from ChEMBL document CHEMBL1144868, “Modulation of P-glycoprotein-mediated multidrug resistance by flavonoid derivatives and analogues” (2003).

Legend:
Assay type in all cases: functional, Homo sapiens
K562 [1] = assay: Rhodamine-123 accumulation in K562 cells with or without expression of PGP protein at a concentration of 0.01 uM
Outline: (§1)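 K562R (adriamycin-resistant, Pgp-expressing) cells, kept under continuous 10^-6 M adriamycin, were washed twice and suspended at 10⁶ cells/mL in RPMI. Modulator was added for 15 min at 37 °C, then rhodamine-123 at 0.05 µg/mL final for 1 h at 37 °C. Fluorescence at […] was read by flow cytometry in arbitrary units, as the mean of at least 3 independent experiments.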

K562 [2] = assay: Rhodamine-123 accumulation in K562 cells with or without expression of PGP protein at a concentration of 1 uM; outline: as §1
K562 [3] = assay: Rhodamine-123 accumulation in K562 cells with or without expression of PGP protein at a concentration of 1 nM; outline: as §1
K562 [4] = assay: Rhodamine-123 accumulation in K562 cells with or without expression of PGP protein at a concentration of 0.1 uM; outline: as §1

O=C(c1cc(=O)c2c(O)cccc2o1)N1CCN(Cc2ccccc2)CC1
Rhodamine-123 accumulation (K562 [1]): 72 arbitrary units
Rhodamine-123 accumulation (K562 [2]): 136 arbitrary units
Rhodamine-123 accumulation (K562 [3]): 45 arbitrary units
Rhodamine-123 accumulation (K562 [4]): 95 arbitrary units

COc1cc(OC)c2c(c1)O/C(=C\c1ccccc1)C2=O
Rhodamine-123 accumulation (K562 [1]): 178 arbitrary units
Rhodamine-123 accumulation (K562 [2]): 249 arbitrary units
Rhodamine-123 accumulation (K562 [3]): 40 arbitrary units
Rhodamine-123 accumulation (K562 [4]): 203 arbitrary units

O=C(c1ccccc1)N1CCN(C(=O)c2cc(=O)c3c(O)cccc3o2)CC1
Rhodamine-123 accumulation (K562 [1]): 45 arbitrary units
Rhodamine-123 accumulation (K562 [2]): 42 arbitrary units
Rhodamine-123 accumulation (K562 [3]): 38 arbitrary units
Rhodamine-123 accumulation (K562 [4]): 47 arbitrary units

O=C(c1cc(=O)c2c(O)cccc2o1)N1CCN(c2ccccc2)CC1
Rhodamine-123 accumulation (K562 [1]): 40 arbitrary units
Rhodamine-123 accumulation (K562 [2]): 82 arbitrary units
Rhodamine-123 accumulation (K562 [3]): 39 arbitrary units
Rhodamine-123 accumulation (K562 [4]): 57 arbitrary units

COc1cc(OC)c2c(O)c(-c3ccccc3)cnc2c1
Rhodamine-123 accumulation (K562 [1]): 43 arbitrary units
Rhodamine-123 accumulation (K562 [2]): 82 arbitrary units
Rhodamine-123 accumulation (K562 [3]): 36 arbitrary units
Rhodamine-123 accumulation (K562 [4]): 55 arbitrary units

O=C(NCc1ccc(Cl)cc1)c1cc(=O)c2c(O)cccc2o1
Rhodamine-123 accumulation (K562 [1]): 42 arbitrary units
Rhodamine-123 accumulation (K562 [2]): 46 arbitrary units
Rhodamine-123 accumulation (K562 [3]): 50 arbitrary units
Rhodamine-123 accumulation (K562 [4]): 45 arbitrary units

CN1CCN(C(=O)c2cc(=O)c3c(O)cccc3o2)CC1
Rhodamine-123 accumulation (K562 [1]): 134 arbitrary units
Rhodamine-123 accumulation (K562 [2]): 207 arbitrary units
Rhodamine-123 accumulation (K562 [3]): 76 arbitrary units
Rhodamine-123 accumulation (K562 [4]): 138 arbitrary units

O=C(c1cc(=O)c2c(O)cccc2o1)N1CCCCC1
Rhodamine-123 accumulation (K562 [1]): 46 arbitrary units
Rhodamine-123 accumulation (K562 [2]): 45 arbitrary units
Rhodamine-123 accumulation (K562 [3]): 43 arbitrary units
Rhodamine-123 accumulation (K562 [4]): 44 arbitrary units

CC(=O)N1CCN(C(=O)c2cc(=O)c3c(O)cccc3o2)CC1
Rhodamine-123 accumulation (K562 [1]): 43 arbitrary units
Rhodamine-123 accumulation (K562 [2]): 38 arbitrary units
Rhodamine-123 accumulation (K562 [3]): 41 arbitrary units
Rhodamine-123 accumulation (K562 [4]): 37 arbitrary units

O=C(c1cc(=O)c2c(O)cccc2o1)N1CCOCC1
Rhodamine-123 accumulation (K562 [1]): 41 arbitrary units
Rhodamine-123 accumulation (K562 [2]): 42 arbitrary units
Rhodamine-123 accumulation (K562 [3]): 39 arbitrary units
Rhodamine-123 accumulation (K562 [4]): 44 arbitrary units

CCN1CCN(C(=O)c2cc(=O)c3c(O)cccc3o2)CC1
Rhodamine-123 accumulation (K562 [1]): 44 arbitrary units
Rhodamine-123 accumulation (K562 [2]): 85 arbitrary units
Rhodamine-123 accumulation (K562 [3]): 40 arbitrary units
Rhodamine-123 accumulation (K562 [4]): 47 arbitrary units

COc1cc(OC)c2c(=O)c(-c3ccccc3)coc2c1 [5,7-DIMETHOXYISOFLAVONE]
Rhodamine-123 accumulation (K562 [1]): 54 arbitrary units
Rhodamine-123 accumulation (K562 [2]): 49 arbitrary units
Rhodamine-123 accumulation (K562 [3]): 40 arbitrary units
Rhodamine-123 accumulation (K562 [4]): 46 arbitrary units

C/C=C/C[C@@H](C)[C@@H](O)[C@H]1C(=O)N[C@@H](CC)C(=O)N(C)CC(=O)N(C)[C@@H](CC(C)C)C(=O)N[C@@H](C(C)C)C(=O)N(C)[C@@H](CC(C)C)C(=O)N[C@@H](C)C(=O)N[C@H](C)C(=O)N(C)[C@@H](CC(C)C)C(=O)N(C)[C@@H](CC(C)C)C(=O)N(C)[C@@H](C(C)C)C(=O)N1C [CYCLOSPORINE]
Rhodamine-123 accumulation (K562 [1]): 80 arbitrary units
Rhodamine-123 accumulation (K562 [2]): 102 arbitrary units
Rhodamine-123 accumulation (K562 [3]): 72 arbitrary units
Rhodamine-123 accumulation (K562 [4]): 87 arbitrary units
